Active and inactive are the calls of the source. No cut-off for these calls is given here.
Columns and labels:
[1] = tested on: HeLa; test: Inhibition of mitosis in human HeLa cells assessed as G2 checkpoint inhibition by ELISA; format: functional, cell-based
In short: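 ELISA immunoassay in HeLa cells. Paclitaxel and vinblastine (each 1 µg/mL) were control inhibitors. Five fixed concentrations were tested (10, 2, 0.4, 0.08, 0.016 µg/mL). Inhibition and survival are given as % of controls.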

[2] = tested on: MDA-MB-231; test: Inhibition of histone deacetylase expressed in human MDA-MB-231 cells; format: cell-based
In short: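 Cell extracts from MDA-MB-231 breast carcinoma served as enzyme source. Trichostatin A at 250 nM was the reference inhibitor. Test concentrations were 10, 2, 0.4, 0.08 and 0.016 µg/mL. Data are % inhibition relative to controls.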

[3] = tested on: MDA-MB-231; test: Cytotoxicity against human MDA-MB-231 cells after 48 hrs by sulforhodamine B assay; format: functional; conditions: MDA-MB-231, 48 h; for CC50: read-out: LC50 (the source's name)
In short: (§1)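 Cells seeded at 5×10^3 per well in RPMI and allowed to attach for 18 h in drug-free medium. Samples were added in 3:7 DMSO/H2O, with highest concentration 100 µM, and exposed for 48 h. Cells were fixed with cold TCA at 4 °C for 60 min, stained with 0.4% SRB and solubilized in Tris. OD was read at 490 nm. GI50, TGI and LC50 came from automated analysis following the NCI protocol.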

[4] = tested on: HT-29; test: Cytotoxicity against human HT-29 cells after 48 hrs by sulforhodamine B assay; format: functional; conditions: HT-29, 48 h; in short: as §1
[5] = tested on: A549; test: Cytotoxicity against human A549 cells after 48 hrs by sulforhodamine B assay; format: functional; conditions: A549, 48 h; for CC50: read-out: LC50 (the source's name); in short: as §1
[6] = molecular target: Epidermal growth factor receptor (Homo sapiens) (UniProt P00533); test: Inhibition of EGFR expressed in human HeLa cells at 10 ug/mL by AP1-luciferase reporter gene assay relative to control; format: cell-based
Sequence of Epidermal growth factor receptor (Homo sapiens) (P00533 whole entry): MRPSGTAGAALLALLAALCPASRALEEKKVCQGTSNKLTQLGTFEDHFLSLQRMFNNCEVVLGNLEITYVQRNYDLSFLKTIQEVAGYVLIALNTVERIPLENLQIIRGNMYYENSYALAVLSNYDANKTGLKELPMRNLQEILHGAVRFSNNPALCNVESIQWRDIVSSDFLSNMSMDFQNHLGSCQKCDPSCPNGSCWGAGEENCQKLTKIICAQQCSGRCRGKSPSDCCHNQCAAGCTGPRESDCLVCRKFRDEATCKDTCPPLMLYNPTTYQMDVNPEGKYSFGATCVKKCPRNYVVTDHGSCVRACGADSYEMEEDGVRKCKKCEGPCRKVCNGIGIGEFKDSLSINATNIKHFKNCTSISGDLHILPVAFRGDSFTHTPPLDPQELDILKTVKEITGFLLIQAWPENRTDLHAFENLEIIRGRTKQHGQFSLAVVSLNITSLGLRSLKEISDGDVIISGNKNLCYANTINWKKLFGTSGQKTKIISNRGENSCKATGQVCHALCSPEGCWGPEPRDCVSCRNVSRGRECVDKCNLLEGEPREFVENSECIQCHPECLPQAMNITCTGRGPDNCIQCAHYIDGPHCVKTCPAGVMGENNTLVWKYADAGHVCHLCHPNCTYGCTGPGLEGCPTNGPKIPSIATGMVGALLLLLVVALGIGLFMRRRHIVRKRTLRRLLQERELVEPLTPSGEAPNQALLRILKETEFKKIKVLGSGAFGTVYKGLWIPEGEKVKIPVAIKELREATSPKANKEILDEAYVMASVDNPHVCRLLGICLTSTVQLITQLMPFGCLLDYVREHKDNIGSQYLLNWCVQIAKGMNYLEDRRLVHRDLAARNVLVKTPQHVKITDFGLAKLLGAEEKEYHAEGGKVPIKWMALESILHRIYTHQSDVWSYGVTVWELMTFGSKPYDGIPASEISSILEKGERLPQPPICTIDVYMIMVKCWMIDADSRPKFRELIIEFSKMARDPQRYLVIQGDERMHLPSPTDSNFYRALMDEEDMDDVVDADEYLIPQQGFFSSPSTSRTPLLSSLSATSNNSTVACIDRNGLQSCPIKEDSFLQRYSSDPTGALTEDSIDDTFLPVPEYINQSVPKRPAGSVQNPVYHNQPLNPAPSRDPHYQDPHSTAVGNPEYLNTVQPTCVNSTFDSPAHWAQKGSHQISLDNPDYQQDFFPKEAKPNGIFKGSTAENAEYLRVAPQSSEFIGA
In short: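 AP1-luc stably transfected HeLa cells were grown in DMEM/10% FBS at 20,000 cells/well and set for 24 h. They were treated with 1% DMSO vehicle or compound (10, 2, 0.4, 0.08, 0.016 µg/mL) before stimulation with EGF at 25 ng/mL. Control inhibitor was AG-1478 at 20 µM. Survival was checked by calcein-AM (0.1 µM, 30 min, 37 °C), then luciferase read by luminescence. Values are % of control.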

[7] = molecular target: T1, Catenin beta-1 (Homo sapiens) (UniProt P35222); test: Inhibition of beta-catenin expressed in human SW480 cells by luciferase reporter gene assay
T1 sequence (whole entry): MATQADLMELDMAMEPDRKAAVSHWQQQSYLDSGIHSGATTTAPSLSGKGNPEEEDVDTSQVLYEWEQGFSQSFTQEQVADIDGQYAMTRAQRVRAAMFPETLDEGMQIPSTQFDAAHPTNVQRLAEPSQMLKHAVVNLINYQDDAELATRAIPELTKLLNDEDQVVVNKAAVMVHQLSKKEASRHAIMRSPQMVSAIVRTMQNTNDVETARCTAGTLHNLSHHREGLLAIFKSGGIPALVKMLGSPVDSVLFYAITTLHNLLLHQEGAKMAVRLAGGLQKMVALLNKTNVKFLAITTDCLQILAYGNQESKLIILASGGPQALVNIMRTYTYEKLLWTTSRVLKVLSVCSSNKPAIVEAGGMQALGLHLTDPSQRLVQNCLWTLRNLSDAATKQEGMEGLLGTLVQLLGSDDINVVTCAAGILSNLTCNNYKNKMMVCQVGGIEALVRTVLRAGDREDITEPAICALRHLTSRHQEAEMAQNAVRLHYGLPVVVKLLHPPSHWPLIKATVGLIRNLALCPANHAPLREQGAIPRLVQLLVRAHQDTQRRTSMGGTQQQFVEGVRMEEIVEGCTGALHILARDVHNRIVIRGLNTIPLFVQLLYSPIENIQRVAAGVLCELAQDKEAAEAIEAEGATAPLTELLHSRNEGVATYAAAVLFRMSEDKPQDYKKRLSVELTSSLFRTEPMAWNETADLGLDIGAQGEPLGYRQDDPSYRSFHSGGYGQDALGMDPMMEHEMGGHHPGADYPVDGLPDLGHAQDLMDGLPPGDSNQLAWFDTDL

[8] = molecular target: Hypoxia-inducible factor 1-alpha (Homo sapiens) (UniProt Q16665); test: Inhibition of HIF1alpha expressed in human HeLa cells at 10 ug/mL by HIF1-luciferase reporter gene assay relative to control; format: cell-based
Sequence of Hypoxia-inducible factor 1-alpha (Homo sapiens) (Q16665 whole entry, looked up): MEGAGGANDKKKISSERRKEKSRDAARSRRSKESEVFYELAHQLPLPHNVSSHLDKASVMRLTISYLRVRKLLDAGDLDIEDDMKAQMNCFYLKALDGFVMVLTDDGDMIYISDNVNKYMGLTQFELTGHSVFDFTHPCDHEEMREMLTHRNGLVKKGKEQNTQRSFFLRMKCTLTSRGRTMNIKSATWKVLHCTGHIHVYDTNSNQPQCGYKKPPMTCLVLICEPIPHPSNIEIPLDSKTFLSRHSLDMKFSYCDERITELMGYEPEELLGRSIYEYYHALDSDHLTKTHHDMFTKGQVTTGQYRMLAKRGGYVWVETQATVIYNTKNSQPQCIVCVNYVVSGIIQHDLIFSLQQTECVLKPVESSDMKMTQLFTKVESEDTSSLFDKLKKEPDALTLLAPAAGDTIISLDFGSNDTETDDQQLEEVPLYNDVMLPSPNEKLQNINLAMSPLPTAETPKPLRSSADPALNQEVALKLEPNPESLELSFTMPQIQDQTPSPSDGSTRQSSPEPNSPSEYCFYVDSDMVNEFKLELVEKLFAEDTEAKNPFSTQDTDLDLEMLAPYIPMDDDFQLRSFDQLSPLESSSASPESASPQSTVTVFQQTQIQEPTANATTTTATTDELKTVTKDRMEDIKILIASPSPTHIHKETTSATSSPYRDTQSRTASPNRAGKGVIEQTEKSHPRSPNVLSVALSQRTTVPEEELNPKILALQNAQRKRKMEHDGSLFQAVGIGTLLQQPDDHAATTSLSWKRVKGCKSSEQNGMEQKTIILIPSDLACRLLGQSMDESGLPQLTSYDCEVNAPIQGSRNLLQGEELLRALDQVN
In short: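 HIF1-luc stably transfected HeLa cells were plated at 20,000 cells/well and set for 24 h. They were pretreated 30 min with 1% DMSO vehicle or compound (10, 2, 0.4, 0.08, 0.016 µg/mL), then given 50 µM deferoxamine as hypoxia mimetic for 24 h. Survival was measured by calcein-AM fluorescence (0.1 µM, 30 min, 37 °C), followed by luciferase luminescence. Reported as % of control.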

| Compound | Activity [1] | Activity [2] | GI50 [3] [µM] | TGI [3] [µM] | CC50 [3] [µM] | GI50 [4] [µM] | LC50 (concentration killing 50% of cells) [4] [µM] | TGI [4] [µM] | GI50 [5] [µM] | TGI [5] [µM] | CC50 [5] [µM] | inhibition [6] [%] | Activity [7] | inhibition [8] [%] |
| --- | --- | --- | --- | --- | --- | --- | --- | --- | --- | --- | --- | --- | --- | --- |
| C=CC[C@@]12C[C@@H](C(=O)OC)N3[C@@H]1N(C(=N)C31CCCCC1)c1ccccc12 | inactive | inactive | 23.5 | 24.6 | 25.7 | 22.4 | 25.2 | 23.5 | 23.3 | 24.1 | 25.2 | 52 | inactive | – |
| COC(=O)[C@@H]1C[C@@]2(Br)c3cc(Br)ccc3N3C(=N)[C@H](C(C)(C)C)N1[C@H]32 | inactive | inactive | > 100 | > 100 | > 100 | > 100 | > 100 | > 100 | > 100 | > 100 | > 100 | 0 | inactive | 73 |
| COC(=O)[C@@H]1C[C@]2(CC=C(C)C)c3ccccc3N3C(=N)[C@@H](Cc4ccccc4)N1[C@@H]32 | inactive | inactive | 9.39 | 24.1 | 24.1 | > 100 | > 100 | > 100 | 12 | 24.1 | 24.1 | 0 | inactive | 61 |
| COC(=O)[C@@H]1C[C@@]2(CC=C(C)C)c3ccccc3N3C(=N)[C@H](Cc4ccccc4)N1[C@H]32 | inactive | inactive | > 100 | > 100 | > 100 | 20.2 | 24.1 | 24.1 | 22.1 | 24.1 | 24.1 | 20 | inactive | 78 |
| COC(=O)[C@@H]1C[C@H]2c3ccccc3N3C(=N)C4(CCCCC4)N1[C@@H]23 | inactive | inactive | – | – | – | 9.23 | 9.23 | 9.23 | 9.23 | 9.23 | 9.23 | – | inactive | – |
| COC(=O)[C@@H]1C[C@H]2c3ccccc3N3C(=N)C(C)(C)N1[C@@H]23 | inactive | inactive | – | – | – | – | – | – | – | – | – | – | inactive | – |
